Results: ChEMBL document CHEMBL1125651, “Nucleosides and nucleotides. 95. Improved synthesis of 1-(2-azido-2-deoxy-beta-D-arabinofuranosyl)cytosine (cytarazid) and -thymine. Inhibitory spectrum of cytarazid on the growth of various human tumor cells in vitro” (J Med Chem, 1991)
In brackets after ≈: the same amount, converted by molar mass.

What was measured:
SAOS-2 = assay: In vitro inhibitory effect measured against human osteosarcoma SAOS-2 tumor cells; assay type: functional, cell-based
Procedure, shortened: (§1)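 Cells seeded at 1 × 10^4 cells/mL in RPMI 1640 with 10% heat-inactivated FBS and 50 μg/mL kanamycin. Cultured 72 h at 37 °C in a CO2 incubator with a range of compound concentrations. Viability read by MTT colorimetric assay at OD 570 nm against untreated control wells. IC50 is the μg/mL concentration giving 50% growth inhibition; representative of three separate experiments.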

SK-ES1 = assay: In vitro inhibitory effect measured against human osteosarcoma SK-ES-1 tumor cells; assay type: functional, cell-based; procedure, shortened: as §1
ST-KM-1 [1] = assay: In vitro inhibitory effect measured against human stomach adenocarcinoma ST-KM tumor cells; assay type: functional, cell-based; procedure, shortened: as §1
T-24 = assay: In vitro inhibitory effect measured against human bladder transitional cell carcinoma T-24 tumor cells; assay type: functional, cell-based; procedure, shortened: as §1
QG-56 [2] = assay: In vitro inhibitory effect measured against human lung suamous-cell carcinoma QG-56 tumor cells; assay type: functional, cell-based; procedure, shortened: as §1
HOS [3] = assay: In vitro inhibitory effect measured against human osteosarcoma HOS tumor cells; assay type: functional, cell-based; procedure, shortened: as §1
HT-1080 = assay: In vitro inhibitory effect measured against human fibrosarcoma HT1080 tumor cells; assay type: functional, cell-based; procedure, shortened: as §1
KHOS-321H = assay: In vitro inhibitory effect measured against human osteosarcoma KHOS-321H tumor cells; assay type: functional, cell-based; procedure, shortened: as §1
NCC = assay: In vitro inhibitory effect measured against human renal cell carcinoma NCC-nu tumor cells; assay type: functional, cell-based; procedure, shortened: as §1
NUGC-4 [4] = assay: In vitro inhibitory effect measured against human stomach adenocarcinoma NUGC-4 tumor cells; assay type: functional, cell-based; procedure, shortened: as §1
PC-13 [5] = assay: In vitro inhibitory effect measured against human lung large-cell carcinoma PC-13 tumor cells; assay type: functional, cell-based; procedure, shortened: as §1
U2OS [6] = assay: In vitro inhibitory effect measured against human osteosarcoma U20-S tumor cells; assay type: functional, cell-based; procedure, shortened: as §1
PC-3 [7] = assay: In vitro inhibitory effect measured against human lung adenocarcinoma PC-3 tumor cells; assay type: functional, cell-based; procedure, shortened: as §1
PC-6 = assay: In vitro inhibitory effect measured against human lung small-cell carcinoma PC-6 tumor cells; assay type: functional, cell-based; procedure, shortened: as §1
PC-8 = assay: In vitro inhibitory effect measured against human lung adenocarcinoma PC-8 tumor cells; assay type: functional, cell-based; procedure, shortened: as §1
PC-9 = assay: In vitro inhibitory effect measured against human lung adenocarcinoma PC-9 tumor cells; assay type: functional, cell-based; procedure, shortened: as §1
MFH-ST [8] = assay: In vitro inhibitory effect measured against human malignant fibrous histiocytoma MFH-ST tumor cells; assay type: functional, cell-based; procedure, shortened: as §1
MG-63 [9] = assay: In vitro inhibitory effect measured against human osteosarcoma MG-63 tumor cells; assay type: functional, cell-based; procedure, shortened: as §1
MKN-28 = assay: In vitro inhibitory effect measured against human stomach adenocarcinoma MKN-28 tumor cells; assay type: functional, cell-based; procedure, shortened: as §1
HOS-TE85 = assay: In vitro inhibitory effect measured against human osteosarcoma MNNG-HOS tumor cells; assay type: functional, cell-based; procedure, shortened: as §1
OST [10] = assay: In vitro inhibitory effect measured against human osteosarcoma OST tumor cells; assay type: functional, cell-based; procedure, shortened: as §1
QG-56 [11] = assay: In vitro inhibitory effect measured against human lung suamous-cell carcinoma QG-56 tumor cells at 100 ug/mL; assay type: functional
Procedure, shortened: (§2)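 MTT viability assay after 72 h exposure at 37 °C in a CO2 incubator. Cells at 1 × 10^4 cells/mL in RPMI 1640 with 10% heat-inactivated FBS and 50 μg/mL kanamycin. Percent inhibition = [1 − OD570 of sample/OD570 of untreated control] × 100. Representative of three separate experiments.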

HOS [12] = assay: In vitro inhibitory effect measured against human osteosarcoma HOS tumor cells at 100 ug/mL; assay type: functional; procedure, shortened: as §2
NUGC-4 [13] = assay: In vitro inhibitory effect measured against human stomach adenocarcinoma NUGC-4 tumor cells at 100 ug/mL; assay type: functional; procedure, shortened: as §2
OST [14] = assay: In vitro inhibitory effect measured against human osteosarcoma OST tumor cells at 100 ug/mL; assay type: functional; procedure, shortened: as §2
PC-13 [15] = assay: In vitro inhibitory effect measured against human lung large-cell carcinoma PC-13 tumor cells at 100 ug/mL; assay type: functional; procedure, shortened: as §2
U2OS [16] = assay: In vitro inhibitory effect measured against human osteosarcoma U20-S tumor cells at 100 ug/mL; assay type: functional; procedure, shortened: as §2
PC-3 [17] = assay: In vitro inhibitory effect measured against human lung adenocarcinoma PC-3 tumor cells at 100 ug/mL; assay type: functional; procedure, shortened: as §2
MFH-ST [18] = assay: In vitro inhibitory effect measured against human malignant fibrous histiocytoma MFH-ST tumor cells at 100 ug/mL; assay type: functional; procedure, shortened: as §2
MG-63 [19] = assay: In vitro inhibitory effect measured against human osteosarcoma MG-63 tumor cells at 100 ug/mL; assay type: functional; procedure, shortened: as §2
ST-KM-1 [20] = assay: In vitro inhibitory effect measured against human stomach adenocarcinoma ST-KM tumor cells at 100 ug/mL; assay type: functional; procedure, shortened: as §2

[N-]=[N+]=N[C@H]1[C@H](O)[C@@H](CO)O[C@H]1n1ccc(N)nc1=O [CYTARAZID]
IC50 (SAOS-2): 2.8 µg/mL (≈ 10.4 µM) | IC50 (SK-ES1): 1.1 µg/mL (≈ 4.1 µM) | IC50 (ST-KM-1 [1]): 1.1 µg/mL (≈ 4.1 µM) | IC50 (T-24): 0.56 µg/mL (≈ 2.09 µM) | IC50 (QG-56 [2]): 5.4 µg/mL (≈ 20.1 µM) | IC50 (HOS [3]): 9.4 µg/mL (≈ 35 µM) | IC50 (HT-1080): 1.6 µg/mL (≈ 5.96 µM) | IC50 (KHOS-321H): 0.62 µg/mL (≈ 2.31 µM) | IC50 (NCC): 1.8 µg/mL (≈ 6.71 µM) | IC50 (NUGC-4 [4]): 1.4 µg/mL (≈ 5.22 µM) | IC50 (PC-13 [5]): 18 µg/mL (≈ 67.1 µM) | IC50 (U2OS [6]): 14 µg/mL (≈ 52.2 µM) | IC50 (PC-3 [7]): 18 µg/mL (≈ 67.1 µM) | IC50 (PC-6): 18 µg/mL (≈ 67.1 µM) | IC50 (PC-8): 1.2 µg/mL (≈ 4.47 µM) | IC50 (PC-9): 1 µg/mL (≈ 3.73 µM) | IC50 (MFH-ST [8]): 14 µg/mL (≈ 52.2 µM) | IC50 (MG-63 [9]): 30 µg/mL (≈ 112 µM) | IC50 (MKN-28): 2.2 µg/mL (≈ 8.2 µM) | IC50 (HOS-TE85): 1.5 µg/mL (≈ 5.59 µM) | IC50 (OST [10]): 6.4 µg/mL (≈ 23.9 µM)

Nc1ccn([C@@H]2O[C@H](CO)[C@@H](O)[C@@H]2O)c(=O)n1 [CYTARABINE]
IC50 (SAOS-2): 2.7 µg/mL (≈ 11.1 µM) | IC50 (SK-ES1): 0.09 µg/mL (≈ 0.37 µM) | inhibition at 100 µg/mL (QG-56 [11]): 24.4% | inhibition at 100 µg/mL (HOS [12]): 45.4% | IC50 (HT-1080): 0.13 µg/mL (≈ 0.534 µM) | IC50 (KHOS-321H): 0.27 µg/mL (≈ 1.11 µM) | IC50 (NCC): 0.13 µg/mL (≈ 0.534 µM) | inhibition at 100 µg/mL (NUGC-4 [13]): 49.9% | inhibition at 100 µg/mL (OST [14]): 48% | inhibition at 100 µg/mL (PC-13 [15]): 40% | inhibition at 100 µg/mL (U2OS [16]): 43.9% | inhibition at 100 µg/mL (PC-3 [17]): 46.2% | IC50 (PC-8): 0.28 µg/mL (≈ 1.15 µM) | IC50 (PC-9): 1.6 µg/mL (≈ 6.58 µM) | inhibition at 100 µg/mL (MFH-ST [18]): 47.9% | inhibition at 100 µg/mL (MG-63 [19]): 29.5% | IC50 (MKN-28): 4.5 µg/mL (≈ 18.5 µM) | IC50 (HOS-TE85): 2.6 µg/mL (≈ 10.7 µM) | inhibition at 100 µg/mL (ST-KM-1 [20]): 48.6%
